Only some compounds are listed: those with a hit (about 3.3% of all), similar ones and a draw of the others.
STAT3 activator = STAT3 signaling activation; activation (% of control), % at 5.6 µM; U3A cells, IL-6 STAT3-luciferase reporter, luminescence; 100% = signal with IL-6 EC80 alone; 190,000 compounds, 0.91% hits;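 active = activation above the screen-wide mean of compound activation plus 3 SD, cut at about 130% in these data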;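 also: 0% = background luminescence of wells with medium and substrate only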
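Test system: STAT3-luciferase reporter U3A cells; Detection: reporter luminescence signal; Times: 1 h compound pre-exposure, 6 h IL-6 stimulation, 37 °C; Benchmarks: IL-6-only high control; Also added: IL-6 stimulus at 33 ng/mL final.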
ABCB6 inh MLPCN = human ABCB6 transporter inhibition. fluorescence ratio to DMSO, % at 10 µM. K562-ABCB6 porphyrin accumulation, flow cytometry, 1 h; hits give low values. Q9NP58. 360,000 compounds, 0.19% hits;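 active = fluorescence ratio to DMSO below 75%, the collection mean minus 3 SD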;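 also: signal is porphyrin accumulated inside mitochondria; 100% equals median channel fluorescence of DMSO control wells; lower ratio means ABCB6 inhibition with less porphyrin fluorescence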
Target sequence (Q9NP58 whole entry, looked up): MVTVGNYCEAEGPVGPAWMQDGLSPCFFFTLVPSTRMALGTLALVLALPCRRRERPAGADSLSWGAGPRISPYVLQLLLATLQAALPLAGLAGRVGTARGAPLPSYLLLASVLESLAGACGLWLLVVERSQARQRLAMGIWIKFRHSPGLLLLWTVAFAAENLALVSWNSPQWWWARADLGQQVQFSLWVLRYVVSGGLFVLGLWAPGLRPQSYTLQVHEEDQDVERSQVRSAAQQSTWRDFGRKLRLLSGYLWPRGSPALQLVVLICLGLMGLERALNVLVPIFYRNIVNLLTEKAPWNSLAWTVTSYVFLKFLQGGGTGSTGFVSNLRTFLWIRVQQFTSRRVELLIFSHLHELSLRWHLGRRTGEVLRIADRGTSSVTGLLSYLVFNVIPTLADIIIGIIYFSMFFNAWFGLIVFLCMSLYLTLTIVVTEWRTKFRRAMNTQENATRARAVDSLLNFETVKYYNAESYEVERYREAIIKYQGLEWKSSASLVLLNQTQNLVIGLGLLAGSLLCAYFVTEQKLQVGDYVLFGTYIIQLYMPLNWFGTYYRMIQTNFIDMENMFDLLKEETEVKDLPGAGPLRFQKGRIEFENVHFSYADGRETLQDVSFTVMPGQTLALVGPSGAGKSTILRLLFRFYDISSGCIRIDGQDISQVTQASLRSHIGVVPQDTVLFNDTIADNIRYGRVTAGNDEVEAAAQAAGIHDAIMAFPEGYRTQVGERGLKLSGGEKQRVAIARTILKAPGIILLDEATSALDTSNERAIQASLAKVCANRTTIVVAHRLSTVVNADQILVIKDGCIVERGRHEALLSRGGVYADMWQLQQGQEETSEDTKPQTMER
AHR act = activates the human aryl hydrocarbon receptor | AID 2796 | AHR-responsive luciferase reporter cells, luminescence | 320,000 compounds, 2.5% hits | activation, % at 5 µM | P35869; in the data active = activation above about 47%;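 also: 0% = vehicle wells and 100% = reference agonist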
GAA850 FXN act = activators of GAA850 frataxin (FXN) promoter; 360,000 compounds, 0.56% hits; activation, % at 6 µM; HEK293 lucGAA850 FXN promoter luciferase reporter, 24 h; percent of 10 µM SAHA response;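 active = activation above the average of all compounds screened plus 3 SD, cutoff fixed separately per campaign, cut at about 7.5% in these data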;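 also: 0% = DMSO wells and 100% = 10 µM SAHA wells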
Starred values were filed as active, the others as inactive; / = no result given.

SMILES	STAT3 activator	ABCB6 inh MLPCN	AHR act	GAA850 FXN act
Cc1csc(NC(=O)CSc2nnc(-c3ccoc3C)n2C(C)c2ccccc2)n1 (stereo not given)	/	94	3	-2
COc1ccccc1NC(=O)Nc1nc(CC(=O)Nc2ccc(F)c(F)c2)cs1	/	97	52*	-1
COc1ccc(CNc2nc3ccccc3s2)cc1OC	/	102	42	1
Clc1ccc(Cl)c(OCCN2CCOCC2)c1	99	91	-2	2
NS(=O)(=O)c1ccc(CCN=C(NS(=O)(=O)c2cccs2)c2ccccc2)cc1	103	102	-2	2
COCCN1Cc2cccc(C(=O)Nc3cccc(C)c3C)c2C1=O	94	97	3	-1
Cn1ncc(C#N)c1/N=C/N1CCCC1	96	94	-3	1
Cc1nc2ccc(Cl)cc2[nH]1	/	97	/	0
N/C(=N\OC(=O)Cc1ccccc1[N+](=O)[O-])c1ccccn1	100	100	5	4
Cc1ccc(N/C=C2/Sc3ccccc3NC2=O)cc1	94	97	29	1
COC(=O)[C@]1(Cc2ccccc2)N[C@H](CN(C)C(=O)Nc2ccc(OC)cc2)[C@@H]2C(=O)N(Cc3ccccc3)C(=O)[C@@H]21	/	94	2	-2
Cc1cn([C@H]2C[C@H](O)[C@@H](CNCc3cc(Br)ccc3OCc3ccccc3)O2)c(=O)[nH]c1=O	/	94	/	-2
Cc1nc(-c2ccccc2)sc1-c1n[nH]c(=S)n1C	92	101	93*	3
COC(=O)CC1C(=O)NCCN1C(=O)CSc1nc2ccccc2s1 (stereo not given)	129	97	13	0
N#Cc1ccc(N2Cc3ccccc3C2=NC(=O)c2cccnc2Cl)cc1	91	90	-6	-8
COc1cc(NC(=O)CN2CCN(c3ccccc3F)CC2)c(C)cc1[N+](=O)[O-]	95	108	-1	2
NC(=O)CCCn1c(C(=O)c2cc(Cl)c(N)c(Cl)c2)c2ccc(C(F)(F)F)cc2[n+]1[O-]	/	98	55*	0
O=C(c1c(Cl)nc2sccn12)N1CCN(c2cccc(Cl)c2)CC1	100	107	-2	-3
CCOc1ccc(Nc2nc3c(C)cccc3cc2C#N)cc1	/	113	50*	-1
CC(C)(C)c1cc2nc(NCCOc3ccccc3)ccn2n1	/	89	/	4
COC(=O)N/N=C/c1cc(Cl)cc(Cl)c1OCc1ccccc1	103	97	62*	0
COc1ccc(NC(=O)c2c(NC(=O)CNCc3ccco3)sc3c2CCC3)cc1	96	101	53*	-1
Nc1ccccc1-c1nnc(-c2ccccc2N)n1N	127	100	48*	3
CCn1c(=O)c(C(=O)Nc2ccccn2)c(O)c2ccccc21	115	96	13	2
Cc1nc(NC(=O)c2ccccc2)nc2cc3c(cc12)OCO3	110	95	25	5
SMILES	STAT3 activator	ABCB6 inh MLPCN	AHR act	GAA850 FXN act
CCOCCc1nn2c(=O)cc(CSCC(=O)Nc3ccccc3)nc2s1	/	102	3	0
O=[N+]([O-])c1cc([N+](=O)[O-])c(Oc2c(F)ccc(F)c2F)cc1NN1CCCCC1	/	100	1	2
O=C(Nc1ccc2c(c1)OCCO2)c1oc2ccccc2c1NC(=O)C1CC1	88	97	16	5
Cc1ccc(CNC(=O)C2CCCN(S(=O)(=O)c3ccc(-n4cnnn4)cc3)C2)cc1 (stereo not given)	/	98	-1	0
CCOC(=O)C(CC)/C(C)=N\NC(=O)c1ccccc1O (stereo not given)	105	95	56*	3
O=C(Nn1c(-c2ccccc2)nc2ccccc2c1=O)c1cccs1	99	105	51*	-2
CCOC(=O)Cc1csc(N/N=C\c2ccccc2OC)n1	/	100	51*	4
COc1ccc(C(C)(C)C)cc1NC(=O)Nc1ccc2c(c1)OCO2	120	89	79*	-2
Cc1cccc2sc(NNC(=O)c3ccc4c(c3)OCCO4)nc12	116	101	59*	2
COc1ccccc1CNc1ncc(-c2ccc(F)cc2)n1C	/	101	73*	-2
O=C(Nc1ccccc1O)c1ccccc1O	90	85	131*	2
COc1ccc(C#Cc2c(C=O)n(C)c3ccccc23)cc1	/	96	73*	2
CCc1ccc(NC(=O)CCC(=O)N2CCSc3ccccc32)cc1	/	96	69*	-2
Cc1cccc(C)c1-n1nnnc1C1(C)CCC(=O)N1Cc1ccc(F)cc1 (stereo not given)	/	94	/	/
O=[N+]([O-])c1cccc(-c2cn(-c3ccccc3)c(=S)[nH]2)c1	98	97	74*	3
CCOn1c(=O)c[n+]([O-])c2ccccc21	94	104	6	1
Cn1c(=O)c2ncn(CC(=O)NCCOc3ccc(C(C)(C)C)cc3)c2n(C)c1=O	104	87	/	1
O=C(N/N=C/c1ccc2c(c1)OCO2)c1cccs1	92	97	97*	7
O=C(NC1=NCCS1)c1cc(-c2ccc(-c3ccccc3)cc2)nc2ccccc12	105	99	1	3
CCOc1ccccc1NC(=O)Nc1ccccn1	/	99	54*	2
CCCCN(CCCC)CC(O)CN(c1cc([N+](=O)[O-])ccc1OC)S(=O)(=O)c1ccccc1 (stereo not given)	106	98	1	-11
CCOc1ccc(CCN2C(=S)N([C@@H](CC(C)C)CN3CCC[C@@H]3CN3C(=S)NC[C@@H]3Cc3ccccc3)C[C@@H]2Cc2ccc(O)cc2)cc1	/	101	/	/
O=C(NCc1ccc(F)cc1)C1CCCN(c2cnccn2)C1 (stereo not given)	/	101	52*	0
CCc1ccccc1NC(=O)c1sc2nc(C)cc(C)c2c1N	/	94	67*	1
Cc1ccc(N=Nc2c(N)nn(-c3ccccc3)c2N)cc1	105	95	-6	0
SMILES	STAT3 activator	ABCB6 inh MLPCN	AHR act	GAA850 FXN act
Cc1ccc2cc(CN(CC3CCCO3)C(=S)Nc3ccccc3)c(=O)[nH]c2c1C (stereo not given)	102	94	51*	-6
O=C(NCC1CCCO1)c1ccccc1-c1nc(-c2ccccc2F)no1 (stereo not given)	/	102	4	-1
Cc1cc(-c2ccccc2)n2ncc(-c3ccccc3)c2n1	60	99	57*	-1
CCCC(=O)Nc1nc2ccc(NC(=O)c3ccc(Br)o3)cc2s1	91	96	45	6
c1ccc(-c2cc(CSc3nc4ccccc4[nH]3)on2)cc1	63	91	-4	-2
CCCCCN(C(=O)CCC(=O)OCC(=O)N(CC)c1ccccc1)c1c(N)n(CCCC)c(=O)[nH]c1=O	/	100	4	-1
O=C(NC(=S)N1CCCc2ccccc21)c1ccco1	135*	93	14	0
C(=N\NC1=Nc2cccc3cccc1c23)/c1cccnc1	131	126	74*	4
COc1cc2ccccc2cc1C(=O)Nc1nccs1	/	100	57*	5
CCOC(=O)CN1CC23C=CC(O2)C(C(=O)Nc2ccc4c(c2)OCO4)C3C1=O (stereo not given)	105	95	70*	3
CCCC(C)C(=O)Nc1nc(C)c(-c2csc(Nc3ccc(Cl)cc3)n2)s1 (stereo not given)	129	101	79*	-1
O=C(Nc1ccc(Oc2ccc(Cl)cc2)c(Cl)c1)c1cc(I)cc(I)c1O	/	91	1	1
CCOc1ccccc1NC(=O)C1CCN(C(=O)c2cccs2)CC1	92	98	5	2
O=C(c1ccccc1Oc1ccccc1)N1CCN(c2ccccc2F)CC1	101	90	-2	0
COc1ccc(-c2c(-c3ccsc3)oc3ccc(N4CCOCC4)cc23)cn1	/	100	59*	2

Assay outcomes as filed in PubChem BioAssay.
